# MsrA inhibitor: bovine MsrA inhibition; inhibition, % at 15.5 µM; purified bovine MsrA, absorbance read-out; AID 651718; 360,000 compounds, 0.75% hits;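 further: 0% = vehicle wells with enzyme and 100% = reference inhibitor wells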
# bovine MsrA act: activators of bovine methionine sulfoxide reductase A | purified bovine MsrA, absorbance read-out | activation, % at 10.6 µM | 360,000 compounds, 0.3% hits | AID 602163; in the data active means activation above about 7.5%;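 further: 0% = vehicle and 100% = reference activator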
# TbMetRS inhib: blocks T. brucei methionyl-tRNA synthetase activity; inhibition, % at 11.9 µM; 360,000 compounds, 0.4% hits; purified T. brucei MetRS, ATP depletion, Kinase-Glo luminescence;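 active means inhibition above a per-plate cutoff of the control wells' mean inhibition plus 3 SD, cut at about 5.5% in these data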;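 further: 0% = DMSO wells median and 100% = median of wells with control inhibitor compound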
#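 Assay system: T. brucei methionyl-tRNA synthetase, purified | Medium: HEPES buffer with MgCl2, KCl, DTT, spermine, BSA, pyrophosphatase | Compound: 11.9 µM single point | Incubation: 15 min enzyme-compound preincubation, 2 h reaction, 10 min detection, 25 °C | Measured by: Kinase-Glo luciferase luminescence reporting remaining unconsumed ATP | Measure: % inhibition normalized to control-well medians | Replication: Singlicate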
# proCasp3 act: procaspase-3 (human) activation; activation, % at 8.5 µM; recombinant procaspase-3 D3A, Ac-DEVD-pNA absorbance 405 nm; 330,000 compounds, 0.11% hits; AID 463141;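 active means activation above the mean of all tested compounds plus 3 SD, cut at about 21% in these data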;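 further: 0% = DMSO alone and 100% = DMSO wells spiked with extra 5 µM PC-3 D3A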
# Target sequence (P42574 whole entry D9A/D28A/D175A): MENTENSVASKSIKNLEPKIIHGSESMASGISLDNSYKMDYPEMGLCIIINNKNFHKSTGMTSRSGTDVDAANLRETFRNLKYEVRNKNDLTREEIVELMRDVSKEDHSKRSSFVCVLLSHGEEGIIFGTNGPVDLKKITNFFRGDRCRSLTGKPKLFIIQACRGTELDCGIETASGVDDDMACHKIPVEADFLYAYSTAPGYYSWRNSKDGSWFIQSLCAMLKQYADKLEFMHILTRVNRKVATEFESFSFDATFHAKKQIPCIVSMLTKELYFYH
#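 Evaluation: percent activation relative to control range; Material: Procaspase-3 D3A mutant, all three cleavage aspartates alanine; Compound: single dose, 8.5 µM nominal compound, 0.8% DMSO; Replication: one well per compound; Signal: absorbance at 405 nm, 0 and 120 min; Schedule: 1 h preincubation plus 2 h reaction at 25 °C.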
# procasp7 counter: counter-screen for procaspase-3 activators: activators of human procaspase-7 | recombinant procaspase-7, Ac-DEVD-pNA absorbance 405 nm; D23A/D198A/D206A triple mutant, cannot self-cleave; scale: DMSO 0, 5 µM enzyme 100 | P55210 | activation, % at 8.5 µM | 330,000 compounds, 0.093% hits;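 active means percent activation above the screen-wide mean plus 3 SD, cut at about 25% in these data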
# Target sequence (P55210 whole entry D23A/D198A/D206A): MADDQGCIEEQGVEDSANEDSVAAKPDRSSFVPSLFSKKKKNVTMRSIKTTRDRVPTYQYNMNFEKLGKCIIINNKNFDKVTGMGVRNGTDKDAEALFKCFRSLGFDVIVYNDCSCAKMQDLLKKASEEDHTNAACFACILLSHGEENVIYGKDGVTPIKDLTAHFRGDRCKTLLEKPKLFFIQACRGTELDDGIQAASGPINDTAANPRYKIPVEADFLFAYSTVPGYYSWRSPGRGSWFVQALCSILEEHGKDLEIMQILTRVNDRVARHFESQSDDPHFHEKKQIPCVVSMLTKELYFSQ
#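 Assay system: Uncleavable procaspase-7 mutant enzyme; Input: 2 µM procaspase-7 mutant as dispensed; Also added: DEVD-pNA substrate; Medium: Zinc-free HEPES pH 7.4 with 300 mM NaCl, 0.01% Triton X-100; Timing: 1 h compound preincubation, 2 h substrate cleavage, 25 °C; Measured by: Epi-absorbance of released pNA at 405 nm, two timepoints.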
# MsrA conf: confirmation of bovine MsrA inhibitors. AID 651822. shares compounds with MsrA inhibitor. purified bovine MsrA, absorbance read-out. 2,300 compounds, 41% hits. inhibition, % at 15.5 µM;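 further: coupled to thioredoxin reductase with NADPH and selenocystamine and DMSO as substrate; 0% = vehicle only and 100% = full effect of reference inhibitor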
# Active calls of the source: *; · = no result shown. Only some compounds are listed: those with a hit (about 1.5% of all), similar ones and a draw of the others. Unless noted, no stated cut-off is given here; in the data, active means inhibition above about 4.5%; inactive means the rest.
SMILES,MsrA inhibitor,bovine MsrA act,TbMetRS inhib,proCasp3 act,procasp7 counter,MsrA conf
O=C(Nc1nc(-c2ccc(F)c(F)c2)cs1)C1=COCCO1,-0.2,-2.6,-0.2,-2.2,-6.4,·
COc1ccc(CNC(=O)c2ccc(N3CCOCC3)c([N+](=O)[O-])c2)cc1,3.4,-1.0,-0.1,8.1,18.0,·
COc1ccc(C=NNC(=S)Nc2ccc(F)cc2)cc1OC,5.7*,-16.5,-0.5,·,·,2.9
CCc1c(-c2ccc(Br)cc2)ncn1Cc1cccc(-c2ccccc2)c1,0.0,·,-0.4,·,·,·
Cc1ccc(C)n1-n1c(C)nc2scc(-c3ccccc3)c2c1=O,26.9*,-3.7,-0.1,0.2,6.9,25.8*
Brc1ccccc1CN1CCN(Cc2c[nH]c3ccccc23)CC1,1.7,·,·,3.9,3.5,·
O=C(NC1=C(NC2CCS(=O)(=O)C2)C(=O)c2ccccc2C1=O)c1ccccc1 (centres undefined),5.0*,-0.7,1.6,2.1,9.5,0.6
CCOc1ccc(-n2c(SCC(=O)Nc3cc(C)on3)nnc2-c2c[nH]c3ccccc23)cc1,-0.6,-0.4,0.8,-9.4,-5.9,·
O=C1c2ccccc2C(=O)c2c1oc(C(F)(F)F)c2C(=O)c1ccccc1,50.9*,2.5,-0.4,1.3,-7.0,58.3*
CCCNC(=S)N(Cc1ccccc1)Cc1nc2ccccc2c(=O)[nH]1,47.0*,-7.1,-0.9,3.3,-3.9,-0.7
CC(=O)c1c(C(=O)O)c2ccccc2[nH]c1=O,5.1*,-1.8,-0.6,9.6,6.4,0.9
N#C/C(=C(/O)CSc1ccccc1C(=O)O)c1nc2ccccc2s1,7.1*,-4.5,-0.4,0.1,6.0,7.1*
COC(=O)C1=C(C)N(Cc2ccc(C(F)(F)F)cc2)C(=NCC2CC2)NC1c1cccc(Cl)c1 (centres undefined),-0.8,·,·,·,·,·
CC(C)Cn1cc(C(=O)NCCCN2CCCC2=O)c2c3ccccc3n(C)c2c1=O,4.9*,-11.4,-1.0,2.2,-14.0,0.7
COc1ccc(/C=N/NC(=O)c2ccc(CN3c4cccc5cccc(c45)S3(=O)=O)cc2)cc1,5.0*,0.4,-0.1,1.1,7.3,5.2*
O=[N+]([O-])c1ccc(Oc2cccc3cccnc23)c([N+](=O)[O-])c1,7.3*,-10.9,-1.1,-7.3,-5.2,3.6
CN(/N=C/C=C/c1ccccc1)c1cc(=O)n(C)c(=O)[nH]1,11.9*,-10.5,-0.8,-2.9,-1.5,9.1*
CCNC(=O)N1CCN(c2ccc(N3CCN(Cc4ccccc4)[C@H](C)C3)c(C)c2)[C@H](C)C1,-1.1,·,·,·,·,·
CCOc1cc(S(=O)(=O)NC2CC2)c(OCC)cc1-n1cnnn1,25.5*,-1.8,-0.9,-1.3,6.2,22.7*
Cc1c(C(=O)NC(Cc2ccccc2)c2nc3ccccc3[nH]2)cccc1[N+](=O)[O-] (centres undefined),-1.4,-10.9,0.0,1.9,-3.9,·
COc1ccc(C2/C(=C(/O)c3cnn(-c4ccccc4)c3C)C(=O)C(=O)N2CCN(C)C)cc1OC (centres undefined),9.3*,-4.3,-0.3,·,·,1.9
CN(C)c1ccc(/C=N/Nc2cccc(C(=O)O)c2)cc1,5.1*,-3.6,-0.7,7.4,5.7,4.2
Cc1cc(C)cc(C(=O)/C=C2\NC(=O)CS2)c1,5.3*,-14.9,-2.0,-8.7,-0.6,5.3*
C=CCNc1sc(C(=O)C2CC2)c(N)c1C#N,6.4*,-8.0,-1.1,0.6,2.4,4.8*
O=[N+]([O-])c1ccc2c(c1)CO[C@]21O[C@H](CCO)C[C@H](O)[C@H]1O,1.2,·,·,·,·,·
SMILES,MsrA inhibitor,bovine MsrA act,TbMetRS inhib,proCasp3 act,procasp7 counter,MsrA conf
CCOC(=O)c1ccc(Nc2c(OCC)c(=O)c2=O)cc1,5.9*,-6.8,0.0,5.7,6.5,2.5
Cn1c(/C(C#N)=C(\O)c2cc(Cl)sc2Cl)nc2ccccc21,0.7,-3.2,0.2,-0.7,5.7,·
O=C(O)CC/C(=N\Nc1ccc(S(=O)(=O)N2CCOCC2)cc1[N+](=O)[O-])c1cccs1,4.9*,-11.6,-0.1,-10.8,-0.5,4.7*
O=C(Nc1ccc2c(c1)OCCO2)C(C1CC1)N1CCN(C/C=C/c2ccccc2)CC1 (centres undefined),-0.9,-2.0,-0.5,·,·,·
Oc1[nH]c2ccccc2c1C1=NCCCC1,4.9*,2.4,-0.3,9.3,3.9,3.6
NCCc1nnc(SCc2ccc(F)cc2)o1,-1.2,-4.0,-0.9,3.1,16.4,·
COc1ccc(/C=C2\Oc3cc(OCC(=O)N4CC(O)C[C@H]4C(=O)O)ccc3C2=O)c(OC)c1OC (some centres undefined),4.9*,0.8,-0.7,-3.1,-4.9,3.0
COc1ccc(/C=N/NC(=O)c2c(C)n(C)c3ccc(OC)cc23)c(OC)c1,4.9*,-5.2,0.2,1.8,-13.9,4.4
COc1ccc(/C=N/Nc2cc(C)nc3ccccc23)cc1,0.4,-5.9,0.0,-51.5,-49.7,·
O=c1/c(=C/c2ccco2)sc2n1CN(c1ccccc1)CN=2,5.0*,-6.9,0.0,4.2,4.4,6.1*
COc1ccc(/C=N/NC(=S)NCc2ccccc2)cc1OC,2.4,-10.7,-1.6,9.4,-2.3,·
CC(C)NC(=O)N(C)C[C@@H]1OCc2cn(nn2)CCCC(=O)N([C@@H](C)CO)C[C@H]1C,-1.6,·,·,·,·,·
N#Cc1ccc(CSc2nnc(NC(=O)c3ccc(=O)[nH]c3)s2)cc1,6.0*,-1.6,-0.4,1.4,0.4,1.8
COc1cc(Nc2cc(C)n(-c3cc(OC)cc(OC)c3)c(=O)c2)cc(OC)c1,-0.2,·,·,·,·,·
S=C(SCc1c(Cl)cccc1Cl)N1CCSCC1,-0.2,·,·,·,·,·
CC(=O)c1ccc(N2CCN(C(=O)c3ccc(Cn4c(=S)[nH]c5ccc(N6CCOCC6)cc5c4=O)cc3)CC2)cc1,5.0*,-5.2,0.2,-6.1,-4.9,4.8*
CCCN(C(=O)C1CCCN(c2ncnc3c2nc2n3CCCCC2)C1)c1ccccc1C (centres undefined),0.1,·,·,·,·,·
CSCCC(NC(=O)OCc1ccccc1)C(=O)NC(Cc1c[nH]c2ccccc12)C(=O)O (centres undefined),-0.5,·,·,·,·,·
COC(=O)C1=C(C)N(Cc2cccc(C(F)(F)F)c2)C(=NCC2CC2)NC1c1cccc(F)c1 (centres undefined),-2.4,·,·,·,·,·
CCCCNC(=O)N(C)c1nncnc1C(=O)NC,-1.2,-13.1,-1.2,5.7,7.1,·
O=C(O)COc1ccc(/C=N/NC(=O)/C(=C/C=C/c2ccccc2)NC(=O)c2ccccc2)cc1,8.4*,-11.1,-0.5,6.8,-1.9,7.9*
COC(=O)CSc1nc2sc3c(c2c(=O)n1-c1ccccc1)CCN(C)C3,4.7*,-10.9,-0.5,-6.3,3.9,1.7
O=C(CN1C(=O)S/C(=C\c2cccs2)C1=O)Nc1ccc(O)c(C(=O)O)c1,5.3*,-4.2,0.1,2.2,-7.5,5.8*
